This is a sample that favours compounds with a hit; in the whole collection about 4.4% have one here.
MPTP inh: blocks calcium-induced mitochondrial swelling | AID 602449 | inhibition, % at 10 µM | isolated mouse mitochondria, Ca2+ swelling absorbance, 30 min | 360,000 tested, 1.4% active;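 active means inhibition of 50% or more, scaled per plate between neutral and stimulator controls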;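 further: 0% = DMSO wells given calcium and 100% = 1 mM EGTA wells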
GRIN3A LBD mod: modulators (binders) of human NR3A ligand-binding domain; NR3A LBD differential scanning fluorimetry, Tm shift; 0% = protein alone, 100% = glycine-bound protein; Tm shift relative to glycine control, % at 25 µM; 340,000 tested, 2.5% active;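 active means melting temperature shift of at least 10% of the positive control shift, at one fixed dose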
EBI2 antag: antagonists of human EBI2 receptor; P32249; EBI2 beta-arrestin recruitment, luminescence, 7a,25-OHC stimulated; inhibition, % at 5 µM; 360,000 tested, 0.81% active; in the data active means inhibition above about 38%;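 further: enzyme fragment complementation signal reports receptor beta-arrestin coupling in cells; 0% = agonist plus DMSO wells and 100% = wells without agonist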
Target sequence (P32249 whole entry, looked up, the tested form may be a part): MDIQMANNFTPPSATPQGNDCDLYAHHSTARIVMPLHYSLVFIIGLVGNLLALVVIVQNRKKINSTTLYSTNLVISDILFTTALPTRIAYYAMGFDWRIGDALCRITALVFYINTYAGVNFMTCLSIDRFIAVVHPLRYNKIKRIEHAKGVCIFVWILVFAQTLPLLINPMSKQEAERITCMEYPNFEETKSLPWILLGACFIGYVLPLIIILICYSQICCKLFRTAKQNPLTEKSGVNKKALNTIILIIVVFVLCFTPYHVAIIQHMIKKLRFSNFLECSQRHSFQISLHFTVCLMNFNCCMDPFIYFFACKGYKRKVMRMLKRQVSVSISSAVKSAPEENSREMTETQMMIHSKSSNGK
SENP1 inh: blocks the human SENP1 SUMO protease catalytic domain; Q9P0U3; recombinant SENP1 catalytic domain, CyPet-SUMO1-YPet FRET cleavage; inhibition, % at 10 µM; 360,000 tested, 0.21% active;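 active means inhibition at least 30% at 10 µM, raw YFP signal under a set limit, fluorescence ratio 0.5 to 1.5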;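 further: 0% = enzyme with DMSO and 100% = no enzyme wells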
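Test system: hSENP1 catalytic domain, recombinant; Amount: 20 pM final SENP1 enzyme; Medium: Tris pH 8 buffer plus EDTA, NaCl, BME, BSA, NP40, catalase; Schedule: 50 min enzyme reaction, room temperature, light-protected; Technique: FRET fluorescence in CFP and YFP emission channels; Controls: no-enzyme wells low, DMSO-plus-enzyme wells high control.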
MPTP counter: membrane potential counter-screen of mitochondrial pore inhibitors; shares compounds with MPTP inh; isolated mitochondria, Rhodamine 123 fluorescence; inhibition, % at 10 µM; 5,000 tested, 78% active; in the data active means inhibition above about 22%;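 further: 0% = DMSO vehicle and 100% = positive control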
MPTP swell DR: dose response confirmation of mitochondrial permeability transition pore inhibitors | shares compounds with MPTP inh | isolated mitochondria swelling, absorbance | IC50, µM | 780 tested, 58% active; in the data active means IC50 below about 20 µM
MPTP counter DR: MPTP inhibitor counter-screen activity, dose response | shares compounds with MPTP inh | isolated mitochondria counterscreen, fluorescence read-out | IC50, µM | 780 tested, 49% active; in the data active means IC50 below about 80 µM
The depositor's hits bear a star; ! = repeats disagree.

Results for CCOc1cc(C(=O)Nc2ccc(F)cc2)cc(Br)c1OC ?
MPTP inh: 67*; GRIN3A LBD mod: -8; EBI2 antag: 13; SENP1 inh: 1; MPTP counter: 79*

How did C/C(=N/NC(=O)c1cc2ccccc2cc1O)C1C(=O)c2ccccc2C1=O do in these assays?
MPTP inh: 86*; GRIN3A LBD mod: 9; EBI2 antag: 12; SENP1 inh: 24; MPTP counter: 17

How did Cc1cc(C)cc(NC(=S)NCc2cccs2)c1 do in these assays?
MPTP inh: 5; GRIN3A LBD mod: -11; EBI2 antag: -5; SENP1 inh: 1

What do the screens show for `c1ccc(Nc2ncnc3[nH]ncc23)cc1`?
MPTP inh: 1; GRIN3A LBD mod: -1; EBI2 antag: 9; SENP1 inh: 1

Results for S=C(NCCSCc1ccccc1Cl)Nc1ccccc1 ?
MPTP inh: 82*; GRIN3A LBD mod: 7; EBI2 antag: -1; SENP1 inh: 0; MPTP counter: 104*

Results for CC[n+]1c(/C=C/c2ccc(N(C)C)cc2)ccc2ccccc21 ?
MPTP inh: 141*; GRIN3A LBD mod: -1; EBI2 antag: 8; SENP1 inh: 13; MPTP counter: 55*

What do the screens show for `O=S(=O)(Nc1ccc2c(c1)OCCO2)c1ccc(F)c(F)c1`?
MPTP inh: 1; GRIN3A LBD mod: -1; EBI2 antag: 9; SENP1 inh: 1

What do the screens show for `O=C(O)c1ccc2c(c1)S(=O)(=O)c1cc(N3CCN(c4cnccn4)CC3)ccc1C2=O`?
MPTP inh: 0; EBI2 antag: 7; SENP1 inh: -29

Results for O=C(Cc1ccccc1)NC(NC(=S)Nc1cc(Cl)ccc1Cl)C(Cl)(Cl)Cl (stereo not drawn) ?
MPTP inh: 98*; GRIN3A LBD mod: 16*; EBI2 antag: 10; SENP1 inh: 0; MPTP counter: 70*

Results for CSc1ccccc1NC(=O)Nc1ccc(F)c(Cl)c1 ?
MPTP inh: 93*; GRIN3A LBD mod: 42*; EBI2 antag: 1; SENP1 inh: 2; MPTP counter: 75*

What do the screens show for `COc1ccc(Cl)cc1NC(=O)C(OC)c1ccccc1` (stereo not drawn)?
MPTP inh: 0; GRIN3A LBD mod: 2; EBI2 antag: 12; SENP1 inh: 3

Results for Cc1[nH]c2ccccc2c1/C=N/Nc1ccc([N+](=O)[O-])cc1S(=O)(=O)Nc1ccc(Cl)cc1 ?
MPTP inh: 15; GRIN3A LBD mod: 9; EBI2 antag: 37; SENP1 inh: 20

What do the screens show for `CC(=O)Nc1cccc(NC(=O)CSc2nc(C)c(C)c(C)c2C#N)c1`?
MPTP inh: 3; GRIN3A LBD mod: -1; EBI2 antag: -2; SENP1 inh: -5

What do the screens show for `CCOC(=O)c1c(NC(=O)c2ccc(N3C(=O)[C@@H]4[C@H](C3=O)[C@H]3C=C[C@@H]4C3)cc2)sc2c1CC(C)CC2` (stereo partly drawn)?
MPTP inh: 3; GRIN3A LBD mod: -2; EBI2 antag: 32; SENP1 inh: -1

How did Cn1c(=N)n(CC(O)c2cccc3ccccc23)c2ccccc21 (stereo not drawn) do in these assays?
MPTP inh: 90*; GRIN3A LBD mod: 0; EBI2 antag: 2; SENP1 inh: 1; MPTP counter: 5; MPTP swell DR: 3.4*; MPTP counter DR: 37*

How did FC(F)(F)c1cccc(NC(=S)Nc2ccc(Cl)c(Cl)c2)c1 do in these assays?
MPTP inh: 81*; GRIN3A LBD mod: 19*; EBI2 antag: -6; SENP1 inh: 9; MPTP counter: 65*

Results for CC1=NN(c2nc3ccccc3[nH]2)C(=O)C1Cc1ccccc1 (stereo not drawn) ?
MPTP inh: -1; GRIN3A LBD mod: -1; EBI2 antag: -4; SENP1 inh: 1

Results for COc1ccc(Nc2ncnc3c2cnn3-c2cccc(C)c2)cc1OC ?
MPTP inh: 2; GRIN3A LBD mod: 0; EBI2 antag: 11; SENP1 inh: 4

How did CCCNc1c(NS(=O)(=O)c2ccc3c(c2)CCCC3)c(=O)oc2ccccc12 do in these assays?
MPTP inh: -1; GRIN3A LBD mod: -4; EBI2 antag: 3; SENP1 inh: 2

How did Cc1ccc(S(=O)(=O)Nc2ccc(Nc3nccn4c(-c5cccc(OC(F)(F)F)c5)cnc34)cc2)cc1 do in these assays?
MPTP inh: 2; EBI2 antag: 17; SENP1 inh: -26

High-throughput results as filed in PubChem BioAssay.
